Reference: ChEMBL document CHEMBL1154277, “Discovery of N-substituted pyridinones as potent and selective inhibitors of p38 kinase” (Bioorg Med Chem Lett, 2009)

Tests used:
[1] = target: Protein kinase C epsilon type (Homo sapiens) (UniProt Q02156); experiment: Inhibition of PKCepsilon at 10 uM
[2] = test system: Platelet-derived growth factor receptor alpha (Homo sapiens), P16234 [D842V]; experiment: Inhibition of PDGFRalpha D842V (mutant) at 10 uM
[3] = target: Casein kinase II subunit alpha' (Homo sapiens) (UniProt P19784); experiment: Inhibition of CK2alpha2 at 10 uM
Sequence of Casein kinase II subunit alpha' (Homo sapiens) (P19784 whole entry, looked up): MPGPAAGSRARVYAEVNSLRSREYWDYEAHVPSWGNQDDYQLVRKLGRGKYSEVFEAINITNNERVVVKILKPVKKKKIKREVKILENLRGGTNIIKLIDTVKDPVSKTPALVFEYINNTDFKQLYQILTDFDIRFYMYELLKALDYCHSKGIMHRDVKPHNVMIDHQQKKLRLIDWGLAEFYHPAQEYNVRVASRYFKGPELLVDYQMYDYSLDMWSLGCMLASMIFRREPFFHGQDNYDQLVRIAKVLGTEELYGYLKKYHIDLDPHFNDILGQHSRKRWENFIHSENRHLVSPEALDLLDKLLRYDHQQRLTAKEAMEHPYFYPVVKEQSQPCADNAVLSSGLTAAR

[4] = target: Eukaryotic elongation factor 2 kinase (Homo sapiens) (UniProt O00418); experiment: Inhibition of EEF2K at 10 uM
Sequence of Eukaryotic elongation factor 2 kinase (Homo sapiens) (O00418 whole entry): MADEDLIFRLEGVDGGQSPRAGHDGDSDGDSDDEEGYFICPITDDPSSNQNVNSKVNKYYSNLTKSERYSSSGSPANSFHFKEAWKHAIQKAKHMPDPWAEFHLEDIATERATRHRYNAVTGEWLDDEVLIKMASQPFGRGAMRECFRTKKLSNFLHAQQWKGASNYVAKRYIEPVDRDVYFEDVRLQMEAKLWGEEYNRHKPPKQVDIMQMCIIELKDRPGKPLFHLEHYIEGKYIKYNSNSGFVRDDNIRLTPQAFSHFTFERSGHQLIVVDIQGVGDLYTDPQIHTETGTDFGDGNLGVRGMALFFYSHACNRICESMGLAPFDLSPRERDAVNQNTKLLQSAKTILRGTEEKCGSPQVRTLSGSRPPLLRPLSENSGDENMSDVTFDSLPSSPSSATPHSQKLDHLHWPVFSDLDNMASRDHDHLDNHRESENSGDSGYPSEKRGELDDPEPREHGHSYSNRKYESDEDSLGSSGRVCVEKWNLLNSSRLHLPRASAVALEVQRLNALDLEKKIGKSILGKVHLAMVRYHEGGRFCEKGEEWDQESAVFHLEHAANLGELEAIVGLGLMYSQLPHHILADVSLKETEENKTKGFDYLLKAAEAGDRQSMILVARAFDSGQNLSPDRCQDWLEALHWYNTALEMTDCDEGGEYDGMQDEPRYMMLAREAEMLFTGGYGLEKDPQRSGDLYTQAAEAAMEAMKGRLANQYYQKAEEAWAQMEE

[5] = target: CDK9/cyclin T1 (Homo sapiens) (UniProt O60563+P50750); experiment: Inhibition of CDK9/cyclin T1 at 10 uM; type: protein-complex assay
[6] = Metabolic stability in human liver microsomes assessed as compound remaining at 2 uM after 45 mins by LC/MS analysis; type: ADME, Microsome; settings: read-out: Stability
[7] = target: Serine/threonine-protein kinase PLK3 (Homo sapiens) (UniProt Q9H4B4); experiment: Inhibition of PLK3 at 10 uM
[8] = target: Ribosomal protein S6 kinase alpha-2 (Homo sapiens) (UniProt Q15349); experiment: Inhibition of RSK3 at 10 uM
[9] = target: Tyrosine-protein kinase JAK3 (Homo sapiens) (UniProt P52333); experiment: Inhibition of JAK3 at 10 uM
[10] = target: Ribosomal protein S6 kinase alpha-5 (Homo sapiens) (UniProt O75582); experiment: Inhibition of MSK1 at 10 uM
Rattus norvegicus = experiment: Antiinflammatory activity in Lewis rat assessed as inhibition of LPS-induced TNFalpha release at 5 mg/kg administered before LPS challenge and measured after 4 hrs by ELISA; type: functional
Outline: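 Rat LPS challenge. The compound was given at –4 h relative to LPS, at the dose in mg/kg shown for each line. Read-out is percent inhibition of TNFα.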

[11] = test system: Epidermal growth factor receptor (Homo sapiens), P00533 [T790M]; experiment: Inhibition of EGFR T790M (mutant) at 10 uM; type: protein assay
[12] = target: cGMP-dependent protein kinase 1 (Homo sapiens) (UniProt Q13976); experiment: Inhibition of PRKG1 at 10 uM
[13] = target: Proto-oncogene tyrosine-protein kinase receptor Ret (Homo sapiens) (UniProt P07949); experiment: Inhibition of RET at 10 uM
[14] = target: Tyrosine-protein kinase BTK (Homo sapiens) (UniProt Q06187); experiment: Inhibition of BTK at 10 uM
[15] = target: cAMP-dependent protein kinase catalytic subunit PRKX (Homo sapiens) (UniProt P51817); experiment: Inhibition of PRKX at 10 uM
[16] = target: RAC-gamma serine/threonine-protein kinase (Homo sapiens) (UniProt Q9Y243); experiment: Inhibition of AKT3 at 10 uM
[17] = target: Tyrosine-protein kinase Lyn (Homo sapiens) (UniProt P07948); experiment: Inhibition of LYN B at 10 uM
Sequence of Tyrosine-protein kinase Lyn (Homo sapiens) (P07948 2-512 limits assumed): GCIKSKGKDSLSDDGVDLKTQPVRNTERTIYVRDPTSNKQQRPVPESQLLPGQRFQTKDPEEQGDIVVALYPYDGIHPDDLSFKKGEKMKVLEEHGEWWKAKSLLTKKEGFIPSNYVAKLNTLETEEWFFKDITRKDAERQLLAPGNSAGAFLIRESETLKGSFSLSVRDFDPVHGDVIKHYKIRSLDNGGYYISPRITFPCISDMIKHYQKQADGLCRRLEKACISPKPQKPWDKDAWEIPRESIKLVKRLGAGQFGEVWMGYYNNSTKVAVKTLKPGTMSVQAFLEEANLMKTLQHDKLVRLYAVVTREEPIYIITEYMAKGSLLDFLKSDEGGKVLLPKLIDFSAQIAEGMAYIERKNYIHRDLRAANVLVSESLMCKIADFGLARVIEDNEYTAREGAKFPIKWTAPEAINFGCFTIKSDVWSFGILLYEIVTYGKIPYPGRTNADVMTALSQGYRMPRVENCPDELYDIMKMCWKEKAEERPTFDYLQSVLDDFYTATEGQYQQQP

[18] = target: MAP kinase-activated protein kinase 2 (Homo sapiens) (UniProt P49137); experiment: Inhibition of MAPKAPK2 at 10 uM
[19] = target: G protein-coupled receptor kinase 5 (Homo sapiens) (UniProt P34947); experiment: Inhibition of GRK5 at 10 uM
[20] = target: Rhodopsin kinase GRK7 (Homo sapiens) (UniProt Q8WTQ7); experiment: Inhibition of GRK7 at 10 uM
[21] = target: Serine/threonine-protein kinase D1 (Homo sapiens) (UniProt Q15139); experiment: Inhibition of PKCmu at 10 uM
[22] = target: Ribosomal protein S6 kinase alpha-1 (Homo sapiens) (UniProt Q15418); experiment: Inhibition of RSK1 at 10 uM
[23] = target: Serine/threonine-protein kinase 24 (Homo sapiens) (UniProt Q9Y6E0); experiment: Inhibition of MST3 at 10 uM
[24] = target: Phosphorylase b kinase gamma catalytic chain, skeletal muscle/heart isoform (Homo sapiens) (UniProt Q16816); experiment: Inhibition of PHKgamma1 at 10 uM
[25] = target: Interleukin-1 receptor-associated kinase 1 (Homo sapiens) (UniProt P51617); experiment: Inhibition of IRAK1 at 10 uM
Sequence of Interleukin-1 receptor-associated kinase 1 (Homo sapiens) (P51617 whole entry, looked up): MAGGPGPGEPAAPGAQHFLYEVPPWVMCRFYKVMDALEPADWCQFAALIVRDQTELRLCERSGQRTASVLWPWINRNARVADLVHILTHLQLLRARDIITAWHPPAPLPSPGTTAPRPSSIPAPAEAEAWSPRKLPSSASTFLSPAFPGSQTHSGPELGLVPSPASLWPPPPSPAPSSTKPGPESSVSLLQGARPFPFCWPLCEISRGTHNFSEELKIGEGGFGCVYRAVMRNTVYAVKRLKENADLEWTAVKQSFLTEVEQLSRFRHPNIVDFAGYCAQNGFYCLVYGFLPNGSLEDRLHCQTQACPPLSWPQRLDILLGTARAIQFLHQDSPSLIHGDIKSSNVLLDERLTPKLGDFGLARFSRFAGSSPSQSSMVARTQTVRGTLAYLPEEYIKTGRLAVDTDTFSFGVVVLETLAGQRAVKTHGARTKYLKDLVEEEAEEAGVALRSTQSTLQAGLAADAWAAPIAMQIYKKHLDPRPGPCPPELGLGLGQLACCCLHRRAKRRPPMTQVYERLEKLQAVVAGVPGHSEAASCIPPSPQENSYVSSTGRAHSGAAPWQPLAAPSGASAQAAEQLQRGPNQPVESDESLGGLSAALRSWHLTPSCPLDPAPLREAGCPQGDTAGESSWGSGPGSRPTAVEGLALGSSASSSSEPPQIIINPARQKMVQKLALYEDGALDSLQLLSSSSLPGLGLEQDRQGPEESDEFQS

[26] = target: 3-phosphoinositide-dependent protein kinase 1 (Homo sapiens) (UniProt O15530); experiment: Inhibition of PDK1 at 10 uM
Sequence of 3-phosphoinositide-dependent protein kinase 1 (Homo sapiens) (O15530 whole entry, looked up): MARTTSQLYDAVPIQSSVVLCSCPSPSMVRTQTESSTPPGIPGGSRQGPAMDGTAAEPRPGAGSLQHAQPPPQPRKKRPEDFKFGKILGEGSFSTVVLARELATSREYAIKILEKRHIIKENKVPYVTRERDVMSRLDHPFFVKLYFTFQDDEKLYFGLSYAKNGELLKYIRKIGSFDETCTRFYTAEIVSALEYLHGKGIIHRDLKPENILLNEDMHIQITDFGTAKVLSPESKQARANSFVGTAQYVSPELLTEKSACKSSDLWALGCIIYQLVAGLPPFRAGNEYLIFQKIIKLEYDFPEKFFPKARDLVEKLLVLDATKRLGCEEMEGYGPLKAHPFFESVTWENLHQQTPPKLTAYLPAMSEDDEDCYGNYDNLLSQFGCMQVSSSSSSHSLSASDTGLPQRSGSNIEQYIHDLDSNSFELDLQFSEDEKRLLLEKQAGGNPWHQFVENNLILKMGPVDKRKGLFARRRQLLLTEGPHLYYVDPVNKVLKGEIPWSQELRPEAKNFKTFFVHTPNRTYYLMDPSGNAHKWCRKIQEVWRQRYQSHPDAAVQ

[27] = Inhibition of KHS1 at 10 uM
[28] = target: Serine/threonine-protein kinase PAK 2 (Homo sapiens) (UniProt Q13177); experiment: Inhibition of PAK2 at 10 uM
[29] = target: Vascular endothelial growth factor receptor 2 (Homo sapiens) (UniProt P35968); experiment: Inhibition of KDR at 10 uM
[30] = target: Serine/threonine-protein kinase TAO1 (Homo sapiens) (UniProt Q7L7X3); experiment: Inhibition of TAO1 at 10 uM
[31] = test system: Hepatocyte growth factor receptor (Homo sapiens), P08581 [M1250T]; experiment: Inhibition of MET M1250T (mutant) at 10 uM
[32] = target: Casein kinase I isoform gamma-2 (Homo sapiens) (UniProt P78368); experiment: Inhibition of CSNK1G2 at 10 uM
[33] = target: Serine/threonine-protein kinase D3 (Homo sapiens) (UniProt O94806); experiment: Inhibition of PKD3 at 10 uM
Sequence of Serine/threonine-protein kinase D3 (Homo sapiens) (O94806 whole entry): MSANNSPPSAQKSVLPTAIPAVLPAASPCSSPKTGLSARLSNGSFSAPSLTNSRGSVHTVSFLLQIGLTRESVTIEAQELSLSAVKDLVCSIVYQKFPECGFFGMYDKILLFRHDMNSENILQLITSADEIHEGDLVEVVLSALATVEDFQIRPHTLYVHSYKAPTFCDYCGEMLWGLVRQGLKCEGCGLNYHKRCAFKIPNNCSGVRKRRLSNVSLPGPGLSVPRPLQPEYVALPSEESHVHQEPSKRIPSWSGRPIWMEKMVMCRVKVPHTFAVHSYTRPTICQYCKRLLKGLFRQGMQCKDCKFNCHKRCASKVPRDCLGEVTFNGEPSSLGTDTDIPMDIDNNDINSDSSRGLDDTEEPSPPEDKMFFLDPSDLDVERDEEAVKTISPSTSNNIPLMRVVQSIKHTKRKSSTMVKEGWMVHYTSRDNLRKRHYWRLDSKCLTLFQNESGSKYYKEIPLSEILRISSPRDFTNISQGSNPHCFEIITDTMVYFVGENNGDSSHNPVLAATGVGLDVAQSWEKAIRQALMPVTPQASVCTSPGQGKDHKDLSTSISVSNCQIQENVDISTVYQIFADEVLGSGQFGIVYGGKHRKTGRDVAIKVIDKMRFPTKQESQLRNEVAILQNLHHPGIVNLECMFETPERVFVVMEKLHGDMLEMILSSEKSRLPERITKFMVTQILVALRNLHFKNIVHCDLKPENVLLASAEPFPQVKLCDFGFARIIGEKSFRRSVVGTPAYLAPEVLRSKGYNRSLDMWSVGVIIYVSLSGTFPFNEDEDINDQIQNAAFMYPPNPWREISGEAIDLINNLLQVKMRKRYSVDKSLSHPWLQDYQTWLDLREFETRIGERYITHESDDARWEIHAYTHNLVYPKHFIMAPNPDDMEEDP

[34] = test system: Receptor-type tyrosine-protein kinase FLT3 (Homo sapiens), P36888 [D835Y]; experiment: Inhibition of FLT3 D835Y (mutant) at 10 uM
[35] = target: NT-3 growth factor receptor (Homo sapiens) (UniProt Q16288); experiment: Inhibition of TRKC at 10 uM
[36] = target: Fibroblast growth factor receptor 3 (Homo sapiens) (UniProt P22607); experiment: Inhibition of FGFR3 at 10 uM
[37] = Inhibition of PKG2 at 10 uM
[38] = target: Phosphorylase b kinase gamma catalytic chain, liver/testis isoform (Homo sapiens) (UniProt P15735); experiment: Inhibition of PHKgamma2 at 10 uM
Sequence of Phosphorylase b kinase gamma catalytic chain, liver/testis isoform (Homo sapiens) (P15735 whole entry, canonical isoform): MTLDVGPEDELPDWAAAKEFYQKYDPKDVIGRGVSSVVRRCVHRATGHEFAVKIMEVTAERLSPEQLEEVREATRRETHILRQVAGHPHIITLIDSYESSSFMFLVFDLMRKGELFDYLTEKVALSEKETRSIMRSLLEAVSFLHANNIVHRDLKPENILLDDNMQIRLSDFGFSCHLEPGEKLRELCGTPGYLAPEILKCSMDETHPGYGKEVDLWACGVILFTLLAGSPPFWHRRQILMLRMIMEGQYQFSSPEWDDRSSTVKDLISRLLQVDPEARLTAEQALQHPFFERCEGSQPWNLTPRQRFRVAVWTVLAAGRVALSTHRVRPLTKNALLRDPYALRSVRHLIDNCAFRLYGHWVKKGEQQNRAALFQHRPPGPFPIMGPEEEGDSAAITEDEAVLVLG

[39] = target: Cyclin-dependent kinase 5/CDK5 activator 1 (Homo sapiens) (UniProt Q00535+Q15078); experiment: Inhibition of CDK5/p35 at 10 uM; type: protein-complex assay
[40] = target: Serine/threonine-protein kinase 4 (Homo sapiens) (UniProt Q13043); experiment: Inhibition of MST1 at 10 uM
[41] = target: ALK tyrosine kinase receptor (Homo sapiens) (UniProt Q9UM73); experiment: Inhibition of ALK at 10 uM
[42] = target: Tyrosine-protein kinase SYK (Homo sapiens) (UniProt P43405); experiment: Inhibition of SYK at 10 uM
[43] = target: Aurora kinase B (Homo sapiens) (UniProt Q96GD4); experiment: Inhibition of Aurora B at 10 uM
[44] = target: Serine/threonine-protein kinase 3 (Homo sapiens) (UniProt Q13188); experiment: Inhibition of MST2 at 10 uM
[45] = target: Dual specificity tyrosine-phosphorylation-regulated kinase 1B (Homo sapiens) (UniProt Q9Y463); experiment: Inhibition of DYRK1B at 10 uM

Sequence of Protein kinase C epsilon type (Homo sapiens) (Q02156 whole entry): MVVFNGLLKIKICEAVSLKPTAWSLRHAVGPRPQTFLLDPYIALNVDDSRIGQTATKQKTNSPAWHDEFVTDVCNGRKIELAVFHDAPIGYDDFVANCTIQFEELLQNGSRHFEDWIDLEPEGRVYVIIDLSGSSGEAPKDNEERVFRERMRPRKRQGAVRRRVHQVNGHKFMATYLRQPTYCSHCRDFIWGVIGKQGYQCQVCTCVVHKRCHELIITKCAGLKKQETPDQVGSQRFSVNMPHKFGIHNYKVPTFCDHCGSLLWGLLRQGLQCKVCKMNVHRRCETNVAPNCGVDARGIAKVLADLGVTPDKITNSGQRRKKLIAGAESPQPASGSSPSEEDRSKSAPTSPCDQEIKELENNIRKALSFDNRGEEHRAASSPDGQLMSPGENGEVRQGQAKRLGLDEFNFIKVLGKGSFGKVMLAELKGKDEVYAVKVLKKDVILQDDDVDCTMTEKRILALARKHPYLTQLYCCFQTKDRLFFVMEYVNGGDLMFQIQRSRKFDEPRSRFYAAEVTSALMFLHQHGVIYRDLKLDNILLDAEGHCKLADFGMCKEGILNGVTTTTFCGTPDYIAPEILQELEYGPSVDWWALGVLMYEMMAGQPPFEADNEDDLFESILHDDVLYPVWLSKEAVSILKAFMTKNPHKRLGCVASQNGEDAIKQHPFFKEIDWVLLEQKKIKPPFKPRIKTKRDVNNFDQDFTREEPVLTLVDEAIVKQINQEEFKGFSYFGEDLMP

inhibition [1]: < 50%
inhibition [2]: < 50%
inhibition [3]: < 50%
inhibition [4]: < 50%
inhibition [5]: < 50%
remaining at 0.75 h, 2 µM [6]: 57%
inhibition [7]: < 50%
inhibition [8]: < 50%
inhibition [9]: < 50%
inhibition [10]: < 50%
inhibition [11]: < 50%
inhibition [12]: < 50%
inhibition [13]: < 50%
inhibition [14]: < 50%
inhibition [15]: < 50%
inhibition [16]: < 50%
inhibition [17]: < 50%
inhibition [18]: < 50%
inhibition [19]: < 50%
inhibition [20]: < 50%
inhibition [21]: < 50%
inhibition [22]: < 50%
inhibition [23]: < 50%
inhibition [24]: < 50%
inhibition [25]: < 50%
inhibition [26]: < 50%
inhibition [27]: < 50%
inhibition [28]: < 50%
inhibition [29]: < 50%
inhibition [30]: < 50%
inhibition [31]: < 50%
inhibition [32]: < 50%
inhibition [33]: < 50%
inhibition [34]: < 50%
inhibition [35]: < 50%
inhibition [36]: < 50%
inhibition [37]: < 50%
inhibition [38]: < 50%
inhibition [39]: < 50%
inhibition [40]: < 50%
inhibition [41]: < 50%
inhibition [42]: < 50%
inhibition [43]: < 50%
inhibition [44]: < 50%
inhibition [45]: < 50%
Structure (SMILES): Cc1cc(OCc2ccc(F)cc2F)c(Br)c(=O)n1Cc1ccc(CN(C)C)cc1
inhibition in vivo at 5 mg/kg (Rattus norvegicus): 87%
